Assay results published in ChEMBL document CHEMBL4229392, “An Efficient Buchwald-Hartwig/Reductive Cyclization for the Scaffold Diversification of Halogenated Phenazines: Potent Antibacterial Targeting, Biofilm Eradication, and Prodrug Exploration” (J Med Chem, 2018).
Converted amounts (≈) assume the structure as drawn.

Columns and labels:
[1] = Hemolytic activity in human RBC at 200 uM after 1 hr relative to control; type: ADME, cell-based, Erythrocyte; settings: red blood cells (erythrocytes), read-out: Activity
In short: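 Human RBCs drawn fresh into EDTA were washed three times in Tris-buffered saline (0.01 M Tris, 0.155 M NaCl, pH 7.2). 2% hRBC suspension was added to compound from DMSO stock, final 200 µM, for 1 h at 37 °C, then centrifuged and supernatant OD405 read. Scaled between DMSO (0%) and Triton X (100%). Three independent experiments.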

Staphylococcus aureus [2] = assay: Induction of biofilm eradication of methicillin-resistant Staphylococcus aureus BAA-1707 after 24 hrs by calgary biofilm device method; type: functional
In short: (§1)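 Calgary device: biofilms established 24 h at 37 °C from mid-log culture diluted 1,000-fold in TSBG (0.5% glucose), washed, exposed 24 h to 2-fold serial dilutions, then peg lid moved to fresh TSBG for 24 h recovery. MBEC = lowest concentration giving no turbidity; at least three independent experiments.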

Staphylococcus aureus [3] = assay: Bactericidal activity against methicillin-resistant Staphylococcus aureus BAA-1707 planktonic cells after 24 hrs by calgary biofilm device method; type: organism-based
In short: (§2)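 Biofilms grown 24 h at 37 °C on Calgary device pegs from mid-log culture diluted 1,000-fold in TSB + 0.5% glucose; washed pegs challenged 24 h at 37 °C with 2-fold serial dilutions. Challenge medium subcultured into fresh TSBG overnight; MBC = concentration without visible turbidity; at least three independent experiments.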

Staphylococcus aureus [4] = assay: Antibacterial activity against methicillin-resistant Staphylococcus aureus BAA-1707 after 16 to 18 hrs by broth microdilution method; type: functional
In short: (§3)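 CLSI broth microdilution in Lysogeny Broth, eleven two-fold dilutions spanning 0.10–100 µM; ~10^5 cells per well from log-phase culture; DMSO vehicle (top 1% v/v). MIC = lowest concentration preventing growth after 16–18 h at 37 °C, supported by OD600; three independent experiments.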

Staphylococcus aureus [5] = assay: Antibacterial activity against methicillin-resistant Staphylococcus aureus 2 after 16 to 18 hrs by broth microdilution method; type: functional; in short: as §3
Staphylococcus aureus [6] = assay: Induction of biofilm eradication of methicillin-resistant Staphylococcus aureus 2 after 24 hrs by calgary biofilm device method; type: functional; in short: as §1
Enterococcus faecium [7] = assay: Antibacterial activity against vancomycin-resistant Enterococcus faecium ATCC 700221 after 16 to 18 hrs by broth microdilution method; type: functional; in short: as §3
[8] = system: Staphylococcus epidermidis; assay: Antibacterial activity against methicillin-resistant Staphylococcus epidermidis ATCC 35984 after 16 to 18 hrs by broth microdilution method; type: functional
Staphylococcus aureus [9] = assay: Bactericidal activity against methicillin-resistant Staphylococcus aureus 2 planktonic cells after 24 hrs by calgary biofilm device method; type: organism-based; in short: as §2
HeLa = assay: Cytotoxicity against human HeLa cells after 24 hrs by LDH release assy; type: cell-based
In short: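 HeLa cells in DMEM with 10% FBS at 37 °C, 5% CO2, dosed at 70-80% confluence with compound diluted in medium at 25, 50 and 100 µM for 24 h. Supernatant mixed with LDH reaction mixture, 30 min at room temperature, stopped, A490 read. Triton X-100 (2% v/v) as maximal-release control, medium only as no-death control, DMSO as vehicle. Three independent experiments.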

[10] = Half life in human serum by LC-MS analysis; type: ADME, cell-free
In short: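 Human serum pre-warmed to 37 °C, spiked with prodrug from 10 mM DMSO stock plus internal standard, vortexed, then held 1 to 60 min. At each time point, acetonitrile with 0.5% formic acid was added to precipitate proteins. Released active HP was quantified as its ratio to internal standard against standard curves.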

[11] = system: Staphylococcus epidermidis; assay: Bactericidal activity against methicillin-resistant Staphylococcus epidermidis ATCC 35984 planktonic cells after 24 hrs by calgary biofilm device method; type: organism-based; in short: as §2
[12] = system: Staphylococcus epidermidis; assay: Induction of biofilm eradication of methicillin-resistant Staphylococcus epidermidis ATCC 35984 after 24 hrs by calgary biofilm device method; type: functional; in short: as §1
[13] = system: Mycobacterium tuberculosis; assay: Antibacterial activity against Mycobacterium tuberculosis H37Ra ATCC 25177 after 7 days; type: functional; settings: H37Ra ATCC 25177, 168 h
In short: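 M. tuberculosis H37Ra grown two weeks in Middlebrook 7H9, diluted to OD600 0.01; two-fold serial dilutions 0.024–50 µM (streptomycin positive control, 0.16–340 µM); final DMSO 0.5%. Incubated 7 days at 37 °C; MIC = lowest concentration with no growth, OD600 recorded; three independent experiments.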

Enterococcus faecium [14] = assay: Bactericidal activity against vancomycin-resistant Enterococcus faecium ATCC 700221 planktonic cells after 24 hrs by calgary biofilm device method; type: organism-based; in short: as §2
Enterococcus faecium [15] = assay: Induction of biofilm eradication of vancomycin-resistant Enterococcus faecium ATCC 700221 after 24 hrs by calgary biofilm device method; type: functional; in short: as §1

Structure (SMILES): CC(=O)NC[C@H]1CN(c2ccc(N3CCOCC3)c(F)c2)C(=O)O1 [LINEZOLID]
- hemolysis at 1 h, 200 µM [1]: ≤ 1%
- MBEC (Staphylococcus aureus [2]): >2000 µM
- MBC (Staphylococcus aureus [3]): 31.3 µM (≈ 10.6 µg/mL)
- MIC (Staphylococcus aureus [4]): 12.5 µM (≈ 4.22 µg/mL)
- MIC (Staphylococcus aureus [5]): 3.13 µM (≈ 1.06 µg/mL)
- MBEC (Staphylococcus aureus [6]): >2000 µM

Structure (SMILES): CCOc1ccc2nc3c(O)c(Br)cc(Br)c3nc2c1
- MIC (Enterococcus faecium [7]): > 100 µM
- MIC [8]: 18.8 µM (≈ 7.48 µg/mL)
- MIC (Staphylococcus aureus [4]): > 100 µM

Structure (SMILES): NC(=O)c1cnccn1 [PYRAZINAMIDE]
- MBC (Staphylococcus aureus [9]): > 2000 µM
- MBEC (Staphylococcus aureus [6]): >2000 µM

Structure (SMILES): O=C(OCCOCCOCCOCCO)OCOc1c(Br)cc(Br)c2nc3ccccc3nc12
- IC50 (HeLa): > 100 µM
- MIC (Enterococcus faecium [7]): > 100 µM
- hemolysis at 1 h, 200 µM [1]: 2.7%
- MIC [8]: > 100 µM
- MIC (Staphylococcus aureus [4]): > 100 µM
- half-life [10]: 7.3 min

Structure (SMILES): CO[C@H]1/C=C/O[C@@]2(C)Oc3c(C)c(O)c4c(O)c(c(/C=N/N5CCN(C)CC5)c(O)c4c3C2=O)NC(=O)/C(C)=C\C=C\[C@H](C)[C@H](O)[C@@H](C)[C@@H](O)[C@@H](C)[C@H](OC(C)=O)[C@@H]1C [RIFAMPIN]
- MBC (Staphylococcus aureus [9]): 2 µM (≈ 1.65 µg/mL)
- MBC [11]: 3 µM (≈ 2.47 µg/mL)
- MIC [8]: 0.1 µM (≈ 0.0823 µg/mL)
- MIC (Staphylococcus aureus [5]): 0.1 µM (≈ 0.0823 µg/mL)
- MBEC [12]: 15.6 µM
- MBEC (Staphylococcus aureus [6]): 46.9 µM

Structure (SMILES): CN[C@@H]1[C@H](O[C@H]2[C@H](O[C@H]3[C@H](O)[C@@H](O)[C@H](N=C(N)N)[C@@H](O)[C@@H]3N=C(N)N)O[C@@H](C)[C@]2(O)C=O)O[C@@H](CO)[C@H](O)[C@H]1O [STREPTOMYCIN]
- MIC [13]: 1.32 µM (≈ 0.768 µg/mL)

Structure (SMILES): CCc1ccc2nc3c(O)ccc(Br)c3nc2c1
- IC50 (HeLa): > 100 µM
- MIC [13]: 25 µM (≈ 7.58 µg/mL)
- MIC (Enterococcus faecium [7]): 12.5 µM (≈ 3.79 µg/mL)
- MIC [8]: 9.38 µM (≈ 2.84 µg/mL)

Structure (SMILES): CS(=O)(=O)N1CCN(C(=O)Oc2c(Br)cc(Br)c3nc4ccccc4nc23)C1=O
- IC50 (HeLa): > 100 µM
- MBC [11]: 18.8 µM (≈ 10.2 µg/mL)
- MBC (Enterococcus faecium [14]): 9.38 µM (≈ 5.1 µg/mL)
- MIC (Enterococcus faecium [7]): 3.13 µM (≈ 1.7 µg/mL)
- hemolysis at 1 h, 200 µM [1]: ≤ 1%
- MBEC (Staphylococcus aureus [2]): 75 µM
- MBC (Staphylococcus aureus [3]): 37.5 µM (≈ 20.4 µg/mL)
- MIC [8]: 1.56 µM (≈ 0.849 µg/mL)
- half-life [10]: < 1 min
- MBEC (Enterococcus faecium [15]): 9.38 µM
- MBEC [12]: 37.5 µM

Structure (SMILES): COCCOCCOCC(=O)Oc1c(Br)cc(Br)c2nc3ccccc3nc12
- IC50 (HeLa): > 100 µM
- MBC [11]: 9.38 µM (≈ 4.82 µg/mL)
- MBC (Enterococcus faecium [14]): 6.25 µM (≈ 3.21 µg/mL)
- MIC (Enterococcus faecium [7]): 3.13 µM (≈ 1.61 µg/mL)
- hemolysis at 1 h, 200 µM [1]: 1.2%
- MBEC (Staphylococcus aureus [2]): 75 µM
- MBC (Staphylococcus aureus [3]): 18.8 µM (≈ 9.67 µg/mL)
- half-life [10]: < 1 min
- MBEC [12]: 37.5 µM

Structure (SMILES): N#CC(C#N)=NNc1cccc(Cl)c1 [CARBONYL CYANIDE M-CHLOROPHENYLHYDRAZONE]
- MBC (Staphylococcus aureus [9]): 31.3 µM (≈ 6.4 µg/mL)
- MBC [11]: 31.3 µM (≈ 6.4 µg/mL)
- MBEC [12]: 93.8 µM
- MBEC (Staphylococcus aureus [6]): 1000 µM

Structure (SMILES): OC[C@H]1O[C@@H](Oc2c(Br)cc(Br)c3nc4ccccc4nc23)[C@H](O)[C@@H](O)[C@@H]1O
- MIC (Enterococcus faecium [7]): > 100 µM
- hemolysis at 1 h, 200 µM [1]: ≤ 1%
- MIC [8]: > 100 µM
- MIC (Staphylococcus aureus [4]): > 100 µM
- half-life [10]: > 260 min

Structure (SMILES): COCCOCCOCCOC(=O)OCOc1c(Br)cc(Br)c2nc3ccccc3nc12
- MIC (Enterococcus faecium [7]): > 100 µM
- hemolysis at 1 h, 200 µM [1]: 1.4%
- MIC [8]: > 100 µM
- MIC (Staphylococcus aureus [4]): > 100 µM
- half-life [10]: 15.8 min

Structure (SMILES): CC(=O)N[C@@H](CS)C(=O)O [ACETYLCYSTEINE]
- MBC (Staphylococcus aureus [9]): > 2000 µM
- MBC [11]: > 2000 µM
- MBC (Enterococcus faecium [14]): > 2000 µM
- MBEC (Enterococcus faecium [15]): >2000 µM
- MBEC [12]: >2000 µM
- MBEC (Staphylococcus aureus [6]): >2000 µM

Structure (SMILES): CCCc1cn(Cc2ccc3nc4c(OC(C)=O)c(Br)cc(Br)c4nc3c2)nn1
- MIC (Enterococcus faecium [7]): > 100 µM
- MIC (Staphylococcus aureus [4]): 100 µM (≈ 51.9 µg/mL)
